Measurements: ChEMBL document CHEMBL1147152, “Radiolabeled phenethylguanidines: novel imaging agents for cardiac sympathetic neurons and adrenergic tumors” (J Med Chem, 2007)

What was measured:
Heart = experiment: Neuronal drug uptake rate in isolated Sprague-Dawley rat heart; format: ADME, tissue-based
Outline: (§1)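 Isolated working rat heart perfused with Krebs-Henseleit bicarbonate buffer plus 5 mM glucose, gassed 95% O₂/5% CO₂, with 54 μM corticosterone to block uptake-2. After 30 min stabilization, 10 min constant infusion of ¹¹C tracer (2.0-12.0 μCi/mL perfusate), then 120 min washout. Whole-heart activity read by coincidence CsF detectors and converted to apparent distribution volume. K_up (mL/min/g wet) taken as the linear slope of the 1-4 min infusion data. Clearance half-time (hr) from multi-exponential fit of the washout phase.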

[1] = Drug clearance rate in isolated Sprague-Dawley rat heart; format: ADME, tissue-based; outline: as §1
[2] = Biodistribution in left ventricle of Sprague-Dawley rat at 50 to 350 uCi, iv; format: ADME, organism-based, Heart left ventricle; settings: in vivo
Lung = experiment: Biodistribution in lung of Sprague-Dawley rat at 50 to 350 uCi, iv; format: ADME, organism-based; settings: in vivo
Liver = experiment: Biodistribution in liver of Sprague-Dawley rat at 50 to 350 uCi, iv; format: ADME, organism-based; settings: in vivo
Spleen = experiment: Biodistribution in spleen of Sprague-Dawley rat at 50 to 350 uCi, iv; format: ADME, organism-based; settings: in vivo
Muscle tissue = experiment: Biodistribution in muscle of Sprague-Dawley rat at 50 to 350 uCi, iv; format: ADME, organism-based; settings: in vivo
Adrenal medulla = experiment: Biodistribution in adrenal medulla of Sprague-Dawley rat at 50 to 350 uCi, iv; format: ADME, organism-based; settings: in vivo
Blood = experiment: Biodistribution in blood of Sprague-Dawley rat at 50 to 350 uCi, iv; format: ADME, organism-based; settings: in vivo
[3] = Ratio of drug level in heart to blood in macaque rhesus monkey at 5.4 mCi, iv; format: ADME, organism-based, Macaca mulatta
Outline: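 Rhesus monkey PET: 5.4 mCi of the [¹¹C] tracer, given as an intravenous bolus via catheter to a 5.3 kg animal. Images were reconstructed by OSEM/3D-MAP, and tissue ratios were taken from the dynamic myocardial kinetics.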

PC-12 [4] = experiment: Drug uptake in heart of rat PC12 cells xenografted BALB/c nu/nu mouse at 0.34 mCi at 60 mins; settings: in vivo, 1 h
PC-12 [5] = experiment: Drug uptake in tumor of rat PC12 cells xenografted BALB/c nu/nu mouse at 0.34 mCi within 10 mins; settings: in vivo
Rhesus monkey [6] = experiment: Ratio of drug level in heart to liver in macaque rhesus monkey at 4.9 mCi, iv; format: ADME, organism-based, Macaca mulatta; settings: in vivo
[7] = Ratio of drug level in heart to blood in macaque rhesus monkey at 4.8 mCi, iv; format: ADME, organism-based, Macaca mulatta
Rhesus monkey [8] = experiment: Ratio of drug level in heart to liver in macaque rhesus monkey at 4.8 mCi, iv; format: ADME, organism-based, Macaca mulatta; settings: in vivo

SMILES | Kup (Heart) [mL/min/g] | half-life [1] [h] | Drug uptake [2] [% ID/g] | Drug uptake (Lung) [% ID/g] | Drug uptake (Liver) [% ID/g] | Drug uptake (Spleen) [% ID/g] | Drug uptake (Muscle tissue) [% ID/g] | Drug uptake (Adrenal medulla) [% ID/g] | Drug uptake (Blood) [% ID/g] | Drug uptake (PC-12 [4]) [% ID/g] | Drug uptake (PC-12 [5]) [% ID/g] | Ratio (Rhesus monkey [6]) | Kp [7] | Ratio (Rhesus monkey [8]) | Kp [3]
N=[11C](N)NCCc1ccc(F)c(O)c1 | 0.72 | > 73 | 1.77 | 0.56 | 1.22 | 0.52 | 0.07 | 0.56 | 0.08 | – | – | – | – | – | –
N=[11C](N)NCCc1cccc(I)c1 | 1.1 | 2.4 | – | – | – | – | – | – | – | – | – | – | – | – | –
N=[11C](N)NCCc1cc(O)ccc1F | 0.49 | > 20 | 1.01 | 0.34 | 0.92 | 0.43 | 0.06 | 0.46 | 0.07 | – | – | – | – | – | –
N=[11C](N)NCCc1ccccc1F | 1.76 | 2.3 | – | – | – | – | – | – | – | – | – | – | – | – | –
C[C@H](N[11CH3])[C@H](O)c1cccc(O)c1 | – | – | – | 0.4 | – | – | 0.17 | – | 0.08 | – | – | – | – | – | 4.5
N=[11C](N)NCCc1cccc(F)c1 | 0.24 | 1.9 | – | – | – | – | – | – | – | – | – | – | – | – | –
N=[11C](N)NC[C@H](O)c1ccccc1 | 0.42 | 22 | 1.91 | 0.86 | 3.91 | 0.88 | 0.1 | 0.53 | 0.09 | – | – | – | – | – | –
N=[11C](N)NCC(O)c1cccc(O)c1 (centres undefined) | 0.3 | > 152 | 1.17 | 0.75 | 2.71 | 0.63 | 0.07 | 0.36 | 0.14 | – | – | 0.6 | – | – | –
N=[11C](N)NCCc1cccc(O)c1 | 1.96 | > 102 | 2.28 | 0.74 | 0.89 | 0.63 | 0.07 | 0.88 | 0.07 | – | – | – | 4.7 | 4.4 | –
[11CH3]NC[C@H](O)c1ccc(O)c(O)c1 [[11C]EPINEPHRINE] | – | – | 2.14 | 0.39 | 1.95 | 0.64 | 0.22 | 0.61 | 0.13 | – | – | – | – | – | –

Continued, in another order:

Kup (Heart) [mL/min/g] | half-life [1] [h] | Drug uptake [2] [% ID/g] | Drug uptake (Lung) [% ID/g] | Drug uptake (Liver) [% ID/g] | Drug uptake (Spleen) [% ID/g] | Drug uptake (Muscle tissue) [% ID/g] | Drug uptake (Adrenal medulla) [% ID/g] | Drug uptake (Blood) [% ID/g] | Drug uptake (PC-12 [4]) [% ID/g] | Drug uptake (PC-12 [5]) [% ID/g] | Ratio (Rhesus monkey [6]) | Kp [7] | Ratio (Rhesus monkey [8]) | SMILES | Kp [3]
1.64 | > 45 | 3.3 | 0.68 | 0.84 | 0.97 | 0.14 | 1.17 | 0.16 | 17 | 29 | – | – | – | N=[11C](N)NCCc1ccc(O)cc1 | –
0.63 | 4.4 | – | – | – | – | – | – | – | – | – | – | – | – | N=[11C](N)NCCc1ccc(F)cc1 | –
0.56 | 1.9 | – | – | – | – | – | – | – | – | – | – | – | – | N=[11C](N)NCCc1ccc(I)cc1 | –
0.73 | 2.3 | – | – | – | – | – | – | – | – | – | – | – | – | COc1ccc(CCN[11C](=N)N)cc1 | –
1.56 | 3.3 | – | – | – | – | – | – | – | – | – | – | – | – | N=[11C](N)NCCc1ccccc1 [[11C]PHENETHYLGUANIDINE] | –
